This is an account of results in ChEMBL document CHEMBL1156600, “Diacarperoxides, norterpene cyclic peroxides from the sponge Diacarnus megaspinorhabdosa” (J Nat Prod, 2008).

One data set concerns PC-12. Nature of the data set: Cytotoxicity against rat PC12 cells by MTT assay. It is filed as functional, cell-based. An outline of the steps:
(§1)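 Antiproliferative MTT (microculture tetrazolium) read-out in cancer cell lines: HeLa human cervix carcinoma, L5178Y mouse lymphoma, PC12 rat […] cells.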
For orientation: Tetrazolium assays rely on reduction of a dye to a coloured formazan, in cell work by metabolically active cells.

Another data set deals with L5178Y. In words: Cytotoxicity against mouse L5178Y cells by MTT assay. The data set is classed as functional, cell-based. An outline of the steps: as §1
Data set [1] in a line: Toxicity in Artemia salina assessed as mortality at 10 ug/ml after 48 hrs. It is filed as organism-based. The conditions noted are these: in vivo, read-out: Activity.
In another data set the test system is HeLa. In words: Cytotoxicity against human HeLa cells by MTT assay. It is filed as functional, cell-based. Put shortly: as §1
The nature of data set [2]: Toxicity in Artemia salina assessed as mortality at 10 ug/ml after 24 hrs. Particulars: in vivo, read-out: Activity. It is filed as organism-based.

Converted amounts (≈) assume the structure as drawn. The source made the active and inactive calls. The rule behind the calls is not given here.

`CCCC(O)CCC(C)(O)CC/C=C(\C)CCC1=C(C)CCCC1(C)C` (centres undefined) [DIACARDIOL A]: the EC50 in the data set on PC-12 is greater than 10 µg/mL; in the data set on L5178Y, 4.8 µg/mL (≈ 13.2 µM); in the data set with HeLa it was greater than 10 µg/mL. Moreover, the mortality at 48 h, 10 ug/ml in data set [1] was 40%. Also, the mortality at 24 h, 10 ug/ml in data set [2] is 20%.
Regarding `COC(=O)[C@H](C)[C@@H]1CC[C@@](C)(CCC2=C(C)CCCC2(C)C)OO1`, the outcome in the data set on PC-12, in the data set on L5178Y and with HeLa was inactive. Further, the mortality at 48 h, 10 ug/ml in data set [1] was found to be 65%. For the same molecule, the mortality at 24 h, 10 ug/ml in data set [2] stood at 25%.
As to `CC1=C(CC[C@]2(C)CC[C@H]([C@@H](C)C(=O)O)OO2)[C@@]2(C)CCCC(C)(C)[C@@H]2CC1=O` [DIACARPEROXIDE F], the values for the EC50 with PC-12, with L5178Y and in the data set on HeLa were 0.8 µg/mL (≈ 1.97 µM), 0.06 µg/mL (≈ 0.148 µM) and 0.6 µg/mL (≈ 1.48 µM), respectively.
As to `COC(=O)[C@H](C)[C@H]1CC[C@@](C)(CCC2=C(C)C(=O)C[C@@H]3C(C)(C)CCC[C@@]23C)OO1` [DIACARPEROXIDE G], the EC50 was greater than 10 µg/mL in the data set with PC-12, 2 µg/mL (≈ 4.76 µM) in the data set on L5178Y and greater than 10 µg/mL in the data set with HeLa. The mortality at 48 h, 10 ug/ml in data set [1] is 60%. Further, the mortality at 24 h, 10 ug/ml in data set [2] amounted to 50%.
In the case of `COC(=O)[C@H](C)[C@@H]1CC[C@@](C)(CCC2=C(C)C(=O)CCC2(C)C)OO1` [METHYL DIACARNOATE A], the result in the data set on PC-12 and in the data set with HeLa was inactive. The EC50 in the data set with L5178Y was less than 3 µg/mL.
Consider `COC(=O)[C@H](C)[C@@H]1CC[C@@](C)(CCC(=O)C(C)(C)CCCC(C)=O)OO1` [DIACARPEROXIDE C], for which the outcome with PC-12 and in the data set with HeLa was inactive. In the data set on L5178Y, this molecule had an EC50 greater than 10 µg/mL. In addition, in data set [1], the mortality at 48 h, 10 ug/ml is 55%. Moreover, in data set [2], the mortality at 24 h, 10 ug/ml was found to be 35%.
On to `COC(=O)[C@H](C)[C@H]1CC[C@@](C)(CCC2=C(C)CCCC2(C)C)OO1` [NUAPAPUIN A METHYL ESTER], for which the EC50 was 6.2 µg/mL (≈ 18.3 µM) with PC-12, 0.76 µg/mL (≈ 2.25 µM) in the data set with L5178Y and 5.5 µg/mL (≈ 16.2 µM) in the data set on HeLa. Also, the mortality at 48 h, 10 ug/ml in data set [1] came to 100%. In addition, the mortality at 24 h, 10 ug/ml in data set [2] stood at 100%.
Take `COC(=O)[C@H](C)[C@H]1CC[C@@](C)(CCC2=C(C)C(=O)CCC2(C)C)OO1` [DIACARPEROXIDE A]: the outcome in the data set on PC-12 and with HeLa was inactive. This molecule also came in with an EC50 in the data set with L5178Y greater than 10 µg/mL. In addition, the mortality at 48 h, 10 ug/ml in data set [1] amounted to 55%. For the same molecule, the mortality at 24 h, 10 ug/ml in data set [2] was determined as 35%.
For `CC1=C(CC/C(C)=C/CC[C@@]2(C)CC[C@@H]([C@H](C)C(=O)O)OO2)C(C)(C)CCC1` [EPIMUQUBILIN A], the EC50 was greater than 10 µg/mL in the data set with PC-12, 0.28 µg/mL (≈ 0.713 µM) in the data set with L5178Y and 7.2 µg/mL (≈ 18.3 µM) with HeLa. For the same molecule, the mortality at 48 h, 10 ug/ml in data set [1] was determined as 50%. Further, the mortality at 24 h, 10 ug/ml in data set [2] is 25%.
Regarding `COC(=O)[C@@H](C)[C@@H]1CC[C@](C)(CCC(=O)C(C)(C)CCCC(C)=O)OO1` [DIACARPEROXIDE B], the result in the data set with PC-12 and in the data set with HeLa was inactive. Also, the EC50 in the data set on L5178Y was determined as 10 µg/mL (≈ 27 µM). In addition, in data set [1], the mortality at 48 h, 10 ug/ml was found to be 55%. Also, in data set [2], the mortality at 24 h, 10 ug/ml turned out to be 45%.
For `C=C1CCCC(C)(C)C1(O)CC/C(C)=C/CC[C@]1(C)CC[C@H]([C@@H](C)C(=O)OC)OO1` (some centres undefined) [EPIMUQUBILIN B], the EC50 is 6 µg/mL (≈ 14.2 µM) with PC-12, less than 0.1 µg/mL in the data set on L5178Y and 1 µg/mL (≈ 2.37 µM) with HeLa. Further, in data set [1], the mortality at 48 h, 10 ug/ml is 60%. Further, in data set [2], the mortality at 24 h, 10 ug/ml was 45%.
In the case of `CC1=C(CC[C@]2(C)CC[C@H]([C@@H](C)C(=O)O)OO2)[C@]2(C)CCCC(C)(C)[C@H]2CC1` [DIACARPEROXIDE D], the values for the EC50 in the data set on PC-12, in the data set on L5178Y and in the data set with HeLa were 8.1 µg/mL (≈ 20.6 µM), less than 0.1 µg/mL and 0.17 µg/mL (≈ 0.433 µM), respectively.

As usually defined, the EC50 is the concentration that produces a half-maximal response.
